What was measured:
[1] = target: T1, Serine/threonine-protein kinase Chk1 (Homo sapiens) (UniProt O14757); assay: Inhibition of human recombinant CHK1 at 40 nM in presence of ATP by radiometric assay relative to control
T1 sequence (whole entry): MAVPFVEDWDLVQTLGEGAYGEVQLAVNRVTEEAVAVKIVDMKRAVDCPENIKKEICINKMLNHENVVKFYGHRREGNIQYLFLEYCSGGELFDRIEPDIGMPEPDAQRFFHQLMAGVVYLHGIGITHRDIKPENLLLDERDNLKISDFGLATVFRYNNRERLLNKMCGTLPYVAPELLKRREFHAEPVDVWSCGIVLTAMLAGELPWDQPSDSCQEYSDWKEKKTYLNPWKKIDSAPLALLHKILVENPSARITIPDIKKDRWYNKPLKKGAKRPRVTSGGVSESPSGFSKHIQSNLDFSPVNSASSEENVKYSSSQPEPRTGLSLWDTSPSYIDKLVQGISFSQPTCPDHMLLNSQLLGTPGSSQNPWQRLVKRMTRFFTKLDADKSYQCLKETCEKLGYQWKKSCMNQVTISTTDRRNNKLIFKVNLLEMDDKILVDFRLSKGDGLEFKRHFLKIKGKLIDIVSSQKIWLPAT

[2] = target: T2, SNF-related serine/threonine-protein kinase (Homo sapiens) (UniProt Q9NRH2); assay: Inhibition of human recombinant SNRK at 40 nM in presence of ATP by radiometric assay relative to control
T2 sequence (whole entry): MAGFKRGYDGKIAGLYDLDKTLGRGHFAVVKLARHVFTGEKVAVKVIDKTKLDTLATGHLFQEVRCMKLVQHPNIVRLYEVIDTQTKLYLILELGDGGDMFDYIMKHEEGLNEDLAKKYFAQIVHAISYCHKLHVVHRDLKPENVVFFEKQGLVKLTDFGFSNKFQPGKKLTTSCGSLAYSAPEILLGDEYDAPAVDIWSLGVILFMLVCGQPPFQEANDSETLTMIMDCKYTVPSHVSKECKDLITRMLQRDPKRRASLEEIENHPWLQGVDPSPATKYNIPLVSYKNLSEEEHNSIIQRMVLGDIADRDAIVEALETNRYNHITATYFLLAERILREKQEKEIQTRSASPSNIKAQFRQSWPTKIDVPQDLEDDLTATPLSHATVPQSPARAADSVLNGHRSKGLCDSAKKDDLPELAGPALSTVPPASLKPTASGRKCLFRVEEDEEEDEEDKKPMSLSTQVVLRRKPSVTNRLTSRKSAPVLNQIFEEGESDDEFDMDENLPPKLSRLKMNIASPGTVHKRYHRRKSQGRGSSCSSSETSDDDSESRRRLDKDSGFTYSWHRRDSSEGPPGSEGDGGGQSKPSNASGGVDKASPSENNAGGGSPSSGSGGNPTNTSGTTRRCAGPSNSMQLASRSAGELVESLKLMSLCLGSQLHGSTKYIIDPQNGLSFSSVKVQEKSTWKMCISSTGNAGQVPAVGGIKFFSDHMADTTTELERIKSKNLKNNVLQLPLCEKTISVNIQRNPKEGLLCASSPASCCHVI

[3] = target: Tyrosine-protein kinase CSK (Homo sapiens) (UniProt P41240); assay: Inhibition of human recombinant CSK at 500 nM related to control ULK1
Tyrosine-protein kinase CSK (Homo sapiens), sequence (P41240 2-450 limits assumed): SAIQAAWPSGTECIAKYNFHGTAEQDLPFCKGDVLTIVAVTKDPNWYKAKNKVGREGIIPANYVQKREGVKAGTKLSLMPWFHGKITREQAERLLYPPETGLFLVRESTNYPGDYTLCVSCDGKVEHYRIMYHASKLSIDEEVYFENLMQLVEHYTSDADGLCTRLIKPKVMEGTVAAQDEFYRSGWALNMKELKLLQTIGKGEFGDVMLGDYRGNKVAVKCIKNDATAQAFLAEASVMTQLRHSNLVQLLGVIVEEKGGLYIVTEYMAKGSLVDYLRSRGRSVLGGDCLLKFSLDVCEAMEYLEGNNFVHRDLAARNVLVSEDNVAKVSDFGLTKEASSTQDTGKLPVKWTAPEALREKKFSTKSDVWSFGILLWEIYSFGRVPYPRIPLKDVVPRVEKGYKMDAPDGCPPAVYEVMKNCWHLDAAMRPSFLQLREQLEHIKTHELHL

[4] = target: Fibroblast growth factor receptor 1 (Homo sapiens) (UniProt P11362); assay: Inhibition of human recombinant FGFR1 at 500 nM related to control ULK1
Fibroblast growth factor receptor 1 (Homo sapiens), sequence (P11362 22-822 limits assumed): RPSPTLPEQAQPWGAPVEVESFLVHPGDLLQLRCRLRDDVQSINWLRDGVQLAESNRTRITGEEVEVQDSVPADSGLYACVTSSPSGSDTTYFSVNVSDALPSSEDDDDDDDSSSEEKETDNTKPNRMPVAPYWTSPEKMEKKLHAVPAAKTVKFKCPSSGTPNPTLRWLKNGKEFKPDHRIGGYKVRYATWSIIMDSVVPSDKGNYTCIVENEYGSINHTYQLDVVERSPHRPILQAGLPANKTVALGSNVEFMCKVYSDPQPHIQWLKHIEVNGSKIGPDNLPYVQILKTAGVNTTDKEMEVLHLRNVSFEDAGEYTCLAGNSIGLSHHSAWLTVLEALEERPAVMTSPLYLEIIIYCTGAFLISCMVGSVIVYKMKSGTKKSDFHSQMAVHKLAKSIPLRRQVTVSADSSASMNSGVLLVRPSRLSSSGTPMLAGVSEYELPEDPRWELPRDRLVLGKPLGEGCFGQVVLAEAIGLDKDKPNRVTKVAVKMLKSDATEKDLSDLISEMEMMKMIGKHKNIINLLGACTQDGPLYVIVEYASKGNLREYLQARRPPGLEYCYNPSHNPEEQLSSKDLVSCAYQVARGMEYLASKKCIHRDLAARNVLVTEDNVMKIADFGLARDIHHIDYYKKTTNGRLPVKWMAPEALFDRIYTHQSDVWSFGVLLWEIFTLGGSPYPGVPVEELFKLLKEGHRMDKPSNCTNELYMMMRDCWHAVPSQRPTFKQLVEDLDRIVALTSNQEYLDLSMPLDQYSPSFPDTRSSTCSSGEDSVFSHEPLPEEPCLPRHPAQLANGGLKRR

[5] = target: T3, Serine/threonine-protein kinase BRSK2 (Homo sapiens) (UniProt Q8IWQ3); assay: Inhibition of human recombinant BRSK2 at 15 nM related to control ULK1
T3 sequence (whole entry): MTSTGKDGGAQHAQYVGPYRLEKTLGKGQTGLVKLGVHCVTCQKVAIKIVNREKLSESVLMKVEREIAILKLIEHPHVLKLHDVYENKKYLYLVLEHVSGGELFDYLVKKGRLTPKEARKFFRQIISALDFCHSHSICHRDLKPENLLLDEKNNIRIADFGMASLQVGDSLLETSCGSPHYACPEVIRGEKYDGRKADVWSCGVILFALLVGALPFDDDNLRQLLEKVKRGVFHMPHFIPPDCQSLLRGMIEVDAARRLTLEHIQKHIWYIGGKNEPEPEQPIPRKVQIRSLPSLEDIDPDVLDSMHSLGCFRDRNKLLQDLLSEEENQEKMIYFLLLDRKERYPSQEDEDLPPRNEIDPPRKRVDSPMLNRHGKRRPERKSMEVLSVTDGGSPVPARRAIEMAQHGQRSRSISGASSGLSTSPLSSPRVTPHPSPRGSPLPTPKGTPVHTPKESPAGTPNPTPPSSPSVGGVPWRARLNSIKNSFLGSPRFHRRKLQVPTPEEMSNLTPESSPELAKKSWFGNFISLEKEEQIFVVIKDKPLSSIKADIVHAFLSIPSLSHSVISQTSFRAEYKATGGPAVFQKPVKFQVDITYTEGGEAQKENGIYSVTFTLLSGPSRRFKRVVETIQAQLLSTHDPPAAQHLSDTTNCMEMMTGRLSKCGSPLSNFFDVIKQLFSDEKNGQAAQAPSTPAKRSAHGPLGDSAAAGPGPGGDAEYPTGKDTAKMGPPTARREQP
Summary of the method: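 Recombinant human kinase panel (327 kinases) run as radiometric activity assays, each kinase in duplicate at one compound concentration. Activity remaining expressed relative to vehicle control; percent inhibition taken as 100% minus % activity remaining.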

[6] = target: Insulin receptor-related protein (Homo sapiens) (UniProt P14616); assay: Inhibition of human recombinant IRR at 15 nM related to control ULK1
Insulin receptor-related protein (Homo sapiens), sequence (P14616 27-742 limits assumed): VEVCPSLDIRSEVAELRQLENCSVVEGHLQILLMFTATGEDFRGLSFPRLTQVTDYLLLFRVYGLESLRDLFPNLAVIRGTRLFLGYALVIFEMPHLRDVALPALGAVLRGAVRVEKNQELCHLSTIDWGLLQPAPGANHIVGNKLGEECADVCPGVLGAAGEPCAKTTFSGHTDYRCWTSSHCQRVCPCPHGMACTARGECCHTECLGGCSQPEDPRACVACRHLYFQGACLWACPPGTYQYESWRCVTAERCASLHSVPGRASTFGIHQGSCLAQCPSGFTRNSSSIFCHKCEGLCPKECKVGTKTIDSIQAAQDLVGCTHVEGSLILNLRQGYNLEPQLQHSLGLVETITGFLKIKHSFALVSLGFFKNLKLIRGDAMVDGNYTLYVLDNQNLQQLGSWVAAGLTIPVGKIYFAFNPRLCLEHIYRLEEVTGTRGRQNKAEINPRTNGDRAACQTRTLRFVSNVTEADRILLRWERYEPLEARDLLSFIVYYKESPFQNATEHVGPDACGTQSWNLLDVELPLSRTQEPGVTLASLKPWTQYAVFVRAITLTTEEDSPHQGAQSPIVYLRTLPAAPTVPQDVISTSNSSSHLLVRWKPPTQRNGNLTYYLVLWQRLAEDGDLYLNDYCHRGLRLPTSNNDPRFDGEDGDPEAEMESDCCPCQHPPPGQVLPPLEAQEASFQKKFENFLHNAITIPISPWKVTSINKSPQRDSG
Insulin receptor-related protein (Homo sapiens), sequence (P14616 747-1297 limits assumed): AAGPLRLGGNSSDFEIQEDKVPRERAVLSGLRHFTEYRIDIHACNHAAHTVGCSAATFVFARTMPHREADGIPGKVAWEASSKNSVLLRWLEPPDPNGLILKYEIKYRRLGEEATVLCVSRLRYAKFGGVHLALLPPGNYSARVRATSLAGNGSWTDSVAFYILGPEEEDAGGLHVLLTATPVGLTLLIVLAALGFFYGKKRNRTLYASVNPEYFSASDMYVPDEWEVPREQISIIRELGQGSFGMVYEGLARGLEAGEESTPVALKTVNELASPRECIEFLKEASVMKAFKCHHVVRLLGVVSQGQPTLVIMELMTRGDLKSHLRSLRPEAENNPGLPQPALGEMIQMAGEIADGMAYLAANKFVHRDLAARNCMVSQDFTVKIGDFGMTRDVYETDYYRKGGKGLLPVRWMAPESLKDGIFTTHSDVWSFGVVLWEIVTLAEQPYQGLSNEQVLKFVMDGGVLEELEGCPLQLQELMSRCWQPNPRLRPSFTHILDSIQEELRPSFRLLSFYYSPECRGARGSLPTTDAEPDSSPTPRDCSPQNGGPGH

[7] = target: T4, Tyrosine-protein kinase ZAP-70 (Homo sapiens) (UniProt P43403); assay: Inhibition of human recombinant ZAP70 at 15 nM related to control ULK1
T4 sequence (whole entry): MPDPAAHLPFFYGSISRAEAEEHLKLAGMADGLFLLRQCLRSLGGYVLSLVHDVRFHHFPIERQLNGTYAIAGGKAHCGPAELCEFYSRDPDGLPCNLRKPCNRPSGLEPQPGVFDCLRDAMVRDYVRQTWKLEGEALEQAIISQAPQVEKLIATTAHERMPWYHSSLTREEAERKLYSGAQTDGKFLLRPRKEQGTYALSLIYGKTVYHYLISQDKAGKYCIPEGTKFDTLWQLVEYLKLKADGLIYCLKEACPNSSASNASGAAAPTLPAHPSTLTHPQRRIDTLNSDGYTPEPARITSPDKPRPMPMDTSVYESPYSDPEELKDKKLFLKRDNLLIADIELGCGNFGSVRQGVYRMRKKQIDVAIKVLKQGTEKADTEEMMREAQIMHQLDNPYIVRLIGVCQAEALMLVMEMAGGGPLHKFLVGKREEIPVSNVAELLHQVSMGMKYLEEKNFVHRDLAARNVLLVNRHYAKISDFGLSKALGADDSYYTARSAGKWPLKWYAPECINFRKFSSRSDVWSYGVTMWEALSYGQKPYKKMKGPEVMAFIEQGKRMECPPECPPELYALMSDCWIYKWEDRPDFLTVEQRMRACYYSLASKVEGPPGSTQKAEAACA

SMILES: O=C(N[C@@H](C1CC1)C(F)(F)F)c1cc(-c2cnn3cc(-c4ccc(F)cc4)cnc23)cs1
- inhibition [1]: 0%
- inhibition [2]: 0%

SMILES: CNC(=O)c1ccccc1Oc1nc(Nc2cc(OC)c(OC)c(OC)c2)ncc1Br
- fold change (FC) [3]: 0.03
- fold change (FC) [4]: 0.47

SMILES: CC(C)[C@H](NC(=O)c1cc(-c2cnn3cc(-c4ccc(OCCN5CCCCC5)cc4)cnc23)cs1)C(F)(F)F
- fold change (FC) [5]: 0.28
- fold change (FC) [6]: 0.02
- fold change (FC) [7]: 0

Source: ChEMBL document CHEMBL5653631, “A Potent and Selective ULK1 Inhibitor Suppresses Autophagy and Sensitizes Cancer Cells to Nutrient Stress” (iScience, 2018)
